Data as given in ChEMBL document CHEMBL4765405, “Design, synthesis and biological activities of novel pleuromutilin derivatives with a substituted triazole moiety as potent antibacterial agents” (Eur J Med Chem, 2020).
≈ marks a conversion by molar mass, not a printed value.

How the values were obtained:
Format in all cases: functional
[1] = tested on: Staphylococcus aureus; test: Bactericidal activity against methicillin-resistant Staphylococcus aureus ATCC 43300 preincubated 16 to 20 hrs followed by subculturing and measured after over night
Procedure, shortened: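 MBC determined by the CLSI broth microdilution method against MRSA ATCC 43300, with ATCC 43300 also serving as the QC strain. Pleuromutilin and tiamulin were reference drugs.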

[2] = tested on: Escherichia coli; test: Bactericidal activity against Escherichia coli ATCC 25922 preincubated 16 to 20 hrs followed by subculturing and measured after over night
Procedure, shortened: (§1)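 MBC by CLSI broth microdilution on the same strain panel: S. aureus ATCC 43300, ATCC 29213, clinical isolates AD3 and 144, E. coli ATCC 25922; ATCC 43300 served as QC strain.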

[3] = tested on: Staphylococcus aureus; test: Bactericidal activity against Staphylococcus aureus 144 preincubated 16 to 20 hrs followed by subculturing and measured after over night; procedure, shortened: as §1
[4] = tested on: Escherichia coli; test: Antibacterial activity against Escherichia coli ATCC 25922 after 24 hrs by CLSI based broth micro dilution method
Procedure, shortened: (§2)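 CLSI broth microdilution MIC against S. aureus ATCC 43300 (MRSA), ATCC 29213, clinical isolates AD3 and 144 (Guangdong Province), and E. coli ATCC 25922; ATCC 43300 served as QC strain, with the CLSI quality control range as reference.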

[5] = Ratio of MBC for bactericidal activity against methicillin-resistant Staphylococcus aureus ATCC 43300 to MIC for antibacterial activity against methicillin-resistant Staphylococcus aureus ATCC 4330
[6] = tested on: Staphylococcus aureus; test: Bactericidal activity against Staphylococcus aureus AD3 preincubated 16 to 20 hrs followed by subculturing and measured after over night; procedure, shortened: as §1
[7] = tested on: Staphylococcus aureus; test: Bactericidal activity against Staphylococcus aureus ATCC 29213 preincubated 16 to 20 hrs followed by subculturing and measured after over night; procedure, shortened: as §1
[8] = tested on: Staphylococcus aureus; test: Antibacterial activity against Staphylococcus aureus ATCC 29213 after 24 hrs by CLSI based broth micro dilution method
Procedure, shortened: (§3)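 Broth microdilution run per CLSI. MRSA ATCC 43300 served as the QC strain, with the CLSI QC range as reference. S. aureus AD3 and 144 are clinical isolates from Guangdong Province. Pleuromutilin and tiamulin were run as reference drugs.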

[9] = tested on: Staphylococcus aureus; test: Antibacterial activity against Staphylococcus aureus AD3 after 24 hrs by CLSI based broth micro dilution method; procedure, shortened: as §2
[10] = tested on: Staphylococcus aureus; test: Antibacterial activity against Staphylococcus aureus 144 after 24 hrs by CLSI based broth micro dilution method; procedure, shortened: as §3
[11] = tested on: Staphylococcus aureus; test: Antibacterial activity against methicillin-resistant Staphylococcus aureus ATCC 43300 after 24 hrs by CLSI based broth micro dilution method; procedure, shortened: as §3

Q: Which results are given for `C=C[C@]1(C)C[C@@H](OC(=O)CSc2ccccc2NC(=O)Cn2cc(CN3CCN(c4ccccc4OC)CC3)nn2)[C@]2(C)[C@H](C)CC[C@]3(CCC(=O)[C@H]32)[C@@H](C)[C@@H]1O`?
A: MBC [1]: 1 µg/mL (≈ 1.25 µM); MBC [2]: > 32 µg/mL; MBC [3]: 4 µg/mL (≈ 5.01 µM); MIC [4]: > 32 µg/mL; Ratio [5]: 1; MBC [6]: 2 µg/mL (≈ 2.5 µM); MBC [7]: 2 µg/mL (≈ 2.5 µM); MIC [8]: 1 µg/mL (≈ 1.25 µM); MIC [9]: 1 µg/mL (≈ 1.25 µM); MIC [10]: 1 µg/mL (≈ 1.25 µM); MIC [11]: 0.5 µg/mL (≈ 0.626 µM)

Q: With `C=C[C@]1(C)C[C@@H](OC(=O)CSc2ccccc2NC(=O)Cn2cc(CN3CCN(c4ccccc4O)CC3)nn2)[C@]2(C)[C@H](C)CC[C@]3(CCC(=O)[C@H]32)[C@@H](C)[C@@H]1O` as the compound, how does the MBC [1] read?
A: The MBC was 1 µg/mL (≈ 1.27 µM).

Q: What about the MBC [2] of the same compound?
A: Its MBC is > 32 µg/mL.

Q: And the MBC [3]?
A: The MBC was 2 µg/mL (≈ 2.55 µM).

Q: What about the MIC [4] of the same compound?
A: The MIC was > 32 µg/mL.

Q: And the Ratio [5]?
A: The Ratio was 1.

Q: And the MBC [6]?
A: The MBC was 2 µg/mL (≈ 2.55 µM).

Q: What about the MBC [7] of the same compound?
A: The MBC was 1 µg/mL (≈ 1.27 µM).

Q: And the MIC [8]?
A: The MIC was 1 µg/mL (≈ 1.27 µM).

Q: What about the MIC [9] of the same compound?
A: The MIC was 1 µg/mL (≈ 1.27 µM).

Q: And the MIC [10]?
A: The MIC was 1 µg/mL (≈ 1.27 µM).

Q: What about the MIC [11] of the same compound?
A: The MIC was 0.5 µg/mL (≈ 0.637 µM).

Q: Which MBC [1] does the source give for `C=C[C@]1(C)C[C@@H](OC(=O)CSc2ccccc2NC(=O)Cn2cc(CN3CCN(C)CC3)nn2)[C@]2(C)[C@H](C)CC[C@]3(CCC(=O)[C@H]32)[C@@H](C)[C@@H]1O` here?
A: Its MBC is 0.5 µg/mL (≈ 0.707 µM).

Q: What about the MBC [2] of the same compound?
A: Its MBC is > 32 µg/mL.

Q: What about the MBC [3] of the same compound?
A: The MBC was 2 µg/mL (≈ 2.83 µM).

Q: What about the MIC [4] of the same compound?
A: The MIC was > 32 µg/mL.

Q: What about the Ratio [5] of the same compound?
A: Its Ratio is 1.

Q: And the MBC [6]?
A: Its MBC is 1 µg/mL (≈ 1.41 µM).

Q: What about the MBC [7] of the same compound?
A: Its MBC is 0.5 µg/mL (≈ 0.707 µM).

Q: And the MIC [8]?
A: Its MIC is 0.25 µg/mL (≈ 0.354 µM).

Q: And the MIC [9]?
A: Its MIC is 0.5 µg/mL (≈ 0.707 µM).

Q: And the MIC [10]?
A: Its MIC is 0.5 µg/mL (≈ 0.707 µM).

Q: What about the MIC [11] of the same compound?
A: The MIC was 0.25 µg/mL (≈ 0.354 µM).

Q: What does the source list for `C=C[C@]1(C)C[C@@H](OC(=O)CSc2ccccc2NC(=O)Cn2cc(CN3CCN(c4cccc(O)c4)CC3)nn2)[C@]2(C)[C@H](C)CC[C@]3(CCC(=O)[C@H]32)[C@@H](C)[C@@H]1O`?
A: MBC [1]: 0.5 µg/mL (≈ 0.637 µM); MBC [2]: > 32 µg/mL; MBC [3]: 1 µg/mL (≈ 1.27 µM); MIC [4]: > 32 µg/mL; Ratio [5]: 1; MBC [6]: 0.5 µg/mL (≈ 0.637 µM); MBC [7]: 0.5 µg/mL (≈ 0.637 µM); MIC [8]: 0.25 µg/mL (≈ 0.318 µM); MIC [9]: 0.25 µg/mL (≈ 0.318 µM); MIC [10]: 0.5 µg/mL (≈ 0.637 µM); MIC [11]: 0.25 µg/mL (≈ 0.318 µM)

Q: Which results are given for `C=C[C@]1(C)C[C@@H](OC(=O)CO)[C@]2(C)[C@H](C)CC[C@]3(CCC(=O)[C@H]32)[C@@H](C)[C@@H]1O` [PLEUROMULIN]?
A: MBC [1]: 4 µg/mL (≈ 10.6 µM); MBC [3]: 4 µg/mL (≈ 10.6 µM); MBC [6]: 4 µg/mL (≈ 10.6 µM); MBC [7]: 2 µg/mL (≈ 5.28 µM); MIC [8]: 1 µg/mL (≈ 2.64 µM); MIC [9]: 2 µg/mL (≈ 5.28 µM); MIC [10]: 2 µg/mL (≈ 5.28 µM); MIC [11]: 2 µg/mL (≈ 5.28 µM)

Q: What does the source list for `C=C[C@]1(C)C[C@@H](OC(=O)CSc2ccccc2NC(=O)Cn2cc(CN3CCC(O)CC3)nn2)[C@]2(C)[C@H](C)CC[C@]3(CCC(=O)[C@H]32)[C@@H](C)[C@@H]1O`?
A: MBC [1]: 2 µg/mL (≈ 2.83 µM); MBC [2]: > 32 µg/mL; MBC [3]: 2 µg/mL (≈ 2.83 µM); MIC [4]: > 32 µg/mL; Ratio [5]: 1; MBC [6]: 1 µg/mL (≈ 1.41 µM); MBC [7]: 1 µg/mL (≈ 1.41 µM); MIC [8]: 1 µg/mL (≈ 1.41 µM); MIC [9]: 1 µg/mL (≈ 1.41 µM); MIC [10]: 1 µg/mL (≈ 1.41 µM); MIC [11]: 1 µg/mL (≈ 1.41 µM)

Q: With `C=C[C@]1(C)C[C@@H](OC(=O)CSc2ccccc2NC(=O)Cn2cc(CN3CCC(CCO)CC3)nn2)[C@]2(C)[C@H](C)CC[C@]3(CCC(=O)[C@H]32)[C@@H](C)[C@@H]1O` as the compound, how does the MBC [1] read?
A: The MBC was 1 µg/mL (≈ 1.36 µM).

Q: What about the MBC [2] of the same compound?
A: Its MBC is > 32 µg/mL.

Q: And the MBC [3]?
A: Its MBC is 0.5 µg/mL (≈ 0.679 µM).

Q: What about the MIC [4] of the same compound?
A: The MIC was > 32 µg/mL.

Q: And the Ratio [5]?
A: Its Ratio is 1.

Q: And the MBC [6]?
A: The MBC was 1 µg/mL (≈ 1.36 µM).

Q: What about the MBC [7] of the same compound?
A: Its MBC is 0.5 µg/mL (≈ 0.679 µM).

Q: And the MIC [8]?
A: The MIC was 0.5 µg/mL (≈ 0.679 µM).

Q: What about the MIC [9] of the same compound?
A: The MIC was 1 µg/mL (≈ 1.36 µM).

Q: And the MIC [10]?
A: Its MIC is 0.5 µg/mL (≈ 0.679 µM).

Q: And the MIC [11]?
A: The MIC was 0.5 µg/mL (≈ 0.679 µM).

Q: With `C=C[C@]1(C)C[C@@H](OC(=O)CSc2ccccc2NC(=O)Cn2cc(CN3CCN(c4ccccc4[N+](=O)[O-])CC3)nn2)[C@]2(C)[C@H](C)CC[C@]3(CCC(=O)[C@H]32)[C@@H](C)[C@@H]1O` as the compound, how does the MBC [1] read?
A: The MBC was 1 µg/mL (≈ 1.23 µM).

Q: And the MBC [2]?
A: The MBC was > 32 µg/mL.

Q: And the MBC [3]?
A: The MBC was 2 µg/mL (≈ 2.46 µM).

Q: And the MIC [4]?
A: Its MIC is > 32 µg/mL.

Q: What about the Ratio [5] of the same compound?
A: Its Ratio is 1.

Q: What about the MBC [6] of the same compound?
A: The MBC was 1 µg/mL (≈ 1.23 µM).

Q: And the MBC [7]?
A: The MBC was 0.25 µg/mL (≈ 0.307 µM).

Q: And the MIC [8]?
A: The MIC was 0.25 µg/mL (≈ 0.307 µM).

Q: And the MIC [9]?
A: The MIC was 0.5 µg/mL (≈ 0.614 µM).

Q: What about the MIC [10] of the same compound?
A: Its MIC is 0.5 µg/mL (≈ 0.614 µM).

Q: And the MIC [11]?
A: The MIC was 0.5 µg/mL (≈ 0.614 µM).

Q: What does the source list for `C=C[C@]1(C)C[C@@H](OC(=O)CSc2ccccc2NC(=O)Cn2cc(CN3CCN(c4cccc(Cl)c4)CC3)nn2)[C@]2(C)[C@H](C)CC[C@]3(CCC(=O)[C@H]32)[C@@H](C)[C@@H]1O`?
A: MBC [1]: 4 µg/mL (≈ 4.98 µM); MBC [2]: > 32 µg/mL; MBC [3]: 4 µg/mL (≈ 4.98 µM); MIC [4]: > 32 µg/mL; Ratio [5]: 1; MBC [6]: 2 µg/mL (≈ 2.49 µM); MBC [7]: 1 µg/mL (≈ 1.24 µM); MIC [8]: 1 µg/mL (≈ 1.24 µM); MIC [9]: 2 µg/mL (≈ 2.49 µM); MIC [10]: 2 µg/mL (≈ 2.49 µM); MIC [11]: 2 µg/mL (≈ 2.49 µM)
